For orientation: pKa means the pH at which an ionisable group is half protonated. Usually MBC stands for the smallest concentration meeting the test's criterion for killing. A low value points to greater bactericidal potency.

Results on eight compounds are retold here after ChEMBL document CHEMBL4346672, “Antimicrobial and KPC/AmpC inhibitory activity of functionalized benzosiloxaboroles” (Eur J Med Chem, 2019).

In brackets after ≈: the same amount, converted by molar mass.

The test system of data set [1] is Escherichia coli. Description: Inhibition of beta lactamase KPC-3 in Escherichia coli 82 TR assessed as potentiation of ceftazidime-induced antibacterial activity by measuring ceftazidime MIC at 16 mg/L incubated for 18 hrs by broth dilution method (reference value: […] mg/L).
Data set [2] can be described thus: Cytotoxicity against human MRC5 cells assessed as cell viability at 32 ug/ml incubated for 72 hrs by MTT assay. The class given is cell-based. To be noted: read-out: Activity. The gist of the method: (§1)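 MRC-5 pd30 human fibroblasts grown in MEM with 10% FBS, 2 mM L-glutamine, penicillin/streptomycin and 1% non-essential amino acids at 37 °C, 5% CO2. Exponentially growing cells trypsinized and seeded at 8×10^3 cells/well, then dosed 18 h later with 2-fold dilutions (0.5% DMSO final) for 72 h. MTT (1 mg/ml final) added for 1 h at 37 °C, formazan dissolved in DMSO, OD read at 570 nm. Four replicates, expressed as % viable versus control.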
In general terms: Tetrazolium dyes change colour on reduction, which living cells bring about.

Data set [3] concerns Klebsiella pneumoniae ATCC BAA-1705. Description: Inhibition of beta lactamase KPC-2 in Klebsiella pneumoniae ATCC BAA 1705 assessed as potentiation of ceftazidime-induced antibacterial activity by measuring ceftazidime MIC at 16 mg/L incubated for 18 hrs by broth dilution method. (In broth dilution the organism is exposed to a series of concentrations in liquid medium.)
Data set [4] deals with Pseudomonas aeruginosa. Description: Inhibition of beta lactamase OXA-15 in Pseudomonas aeruginosa 852 assessed as potentiation of ceftazidime-induced antibacterial activity by measuring ceftazidime MIC at 16 mg/L incubated for 18 hrs by broth dilution method (reference value: >[…] mg/L).
For data set [5], the system named is Klebsiella pneumoniae. Description: Inhibition of beta lactamase KPC-3 in Klebsiella pneumoniae 83 assessed as potentiation of ceftazidime-induced antibacterial activity by measuring ceftazidime MIC at 16 mg/L incubated for 18 hrs by broth dilution method (reference value: >[…] mg/L).
In data set [6] the test system is Pseudomonas aeruginosa. Description: Inhibition of beta lactamase VIM in Pseudomonas aeruginosa 698 assessed as potentiation of ceftazidime-induced antibacterial activity by measuring ceftazidime MIC at 16 mg/L incubated for 18 hrs by broth dilution method (reference value: […] mg/L).
In data set [7] the test system is Klebsiella pneumoniae 700603. Description: Inhibition of extended-spectrum beta lactamase in Klebsiella pneumoniae ATCC 700603 assessed as potentiation of ceftazidime-induced antibacterial activity by measuring diameter of zone inhibition at 0.3 mg incubated for 18 hrs in presence of 10 ug ceftazidime by CLSI disc diffusion method (Rvb=13 mm). The gist of the method:
(§2)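 EUCAST ESBL combination disc test on Mueller-Hinton agar. Zones were compared between a ceftazidime or cefotaxime disc alone and the same disc plus agent at 0.3 mg per disc. Clavulanic acid discs at 0.01 mg per disc served as reference. Plates were incubated at 35 °C for 18 h. A difference of at least 5 mm was counted as inhibition.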
A general note: A growth-free zone around the sample is the usual read-out of agar diffusion tests.

Data set [8] has as its system Escherichia coli. Description: Inhibition of beta lactamase CMY-2 in Escherichia coli 77 assessed as potentiation of ceftazidime-induced antibacterial activity by measuring ceftazidime MIC at 16 mg/L incubated for 18 hrs by broth dilution method (reference value: […] mg/L).
Data set [9] concerns Klebsiella pneumoniae. Description: Inhibition of beta lactamase KPC-3 in Klebsiella pneumoniae 81 assessed as potentiation of ceftazidime-induced antibacterial activity by measuring ceftazidime MIC at 16 mg/L incubated for 18 hrs by broth dilution method (reference value: >[…] mg/L).
The subject of data set [10] is Klebsiella pneumoniae. Description: Inhibition of beta lactamase CMY-2 in Klebsiella pneumoniae 78 assessed as potentiation of ceftazidime-induced antibacterial activity by measuring ceftazidime MIC at 16 mg/L incubated for 18 hrs by broth dilution method (reference value: >[…] mg/L).
Data set [11] deals with Klebsiella pneumoniae ATCC BAA-1705. Put plainly: Inhibition of beta lactamase KPC-2 in Klebsiella pneumoniae ATCC BAA 1705 assessed as potentiation of meropenem-induced antibacterial activity by measuring meropenem MIC at 16 mg/L incubated for 18 hrs by broth dilution method (reference value: […] mg/L).
Data set [12] deals with Pseudomonas aeruginosa. Put plainly: Inhibition of beta lactamase AmpC in Pseudomonas aeruginosa MUW 700 assessed as potentiation of ceftazidime-induced antibacterial activity by measuring diameter of zone inhibition at 0.3 mg incubated for 18 hrs in presence of 30 ug ceftazidime by CLSI disc diffusion method (Rvb=11 mm). Summed up: (§3)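 AmpC combination disc test on Mueller-Hinton agar, following EUCAST guidance and Yagi et al. Inhibition zones were compared between a CAZ-30 disc and a ceftazidime disc plus agent or PBA, each at 0.3 mg per disc. Plates were incubated at 35 °C for 18 h. A zone difference of at least 5 mm was counted as inhibition.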

A short description of data set [13]: Cytotoxicity against human MRC5 cells assessed as cell viability at 16 ug/ml incubated for 72 hrs by MTT assay. The following applies: read-out: Activity. The data set is classed as cell-based. Summed up:
as §1

The test system of data set [14] is Acinetobacter baumannii. Description: Inhibition of beta lactamase OXA-24 in Acinetobacter baumannii 181 assessed as potentiation of ceftazidime-induced antibacterial activity by measuring ceftazidime MIC at 16 mg/L incubated for 18 hrs by broth dilution method (reference value: >[…] mg/L).
In data set [15] the test system is Escherichia coli. Description: Inhibition of beta lactamase CMY-2 in Escherichia coli 77 assessed as potentiation of ceftazidime-induced antibacterial activity by measuring diameter of zone inhibition at 0.3 mg incubated for 18 hrs in presence of 30 ug ceftazidime by CLSI disc diffusion method (Rvb=13 mm). Summed up:
as §3

Data set [16] has as its system Acinetobacter baumannii. Put plainly: Inhibition of beta lactamase OXA-24 in Acinetobacter baumannii 181 assessed as potentiation of meropenem-induced antibacterial activity by measuring meropenem MIC at 16 mg/L incubated for 18 hrs by broth dilution method (reference value: […] mg/L).
In data set [17] the test system is Klebsiella pneumoniae 700603. Description: Inhibition of extended-spectrum beta lactamase in Klebsiella pneumoniae ATCC 700603 assessed as potentiation of cefotaxime-induced antibacterial activity by measuring diameter of zone inhibition at 0.3 mg incubated for 18 hrs in presence of 10 ug cefotaxime by CLSI disc diffusion method (Rvb=19 mm). Summed up: as §2

Data set [18] relates to Klebsiella pneumoniae. Put plainly: Inhibition of beta lactamase KPC-3 in Klebsiella pneumoniae 81 assessed as potentiation of meropenem-induced antibacterial activity by measuring meropenem MIC at 16 mg/L incubated for 18 hrs by broth dilution method (reference value: […] mg/L).
Data set [19] is described as follows: Cytotoxicity against human MRC5 cells assessed as cell viability at 4 ug/ml incubated for 72 hrs by MTT assay. The data set is classed as cell-based. The following applies: read-out: Activity. The gist of the method:
as §1

For data set [20], the system named is Klebsiella pneumoniae. Description: Inhibition of beta lactamase KPC-2 in Klebsiella pneumoniae 75 assessed as potentiation of meropenem-induced antibacterial activity by measuring meropenem MIC at 16 mg/L incubated for 18 hrs by broth dilution method (reference value: […] mg/L).
The test system of data set [21] is Klebsiella pneumoniae. Put plainly: Inhibition of beta lactamase SHV-12 in Klebsiella pneumoniae ATCC 700603 assessed as potentiation of ceftazidime-induced antibacterial activity by measuring ceftazidime MIC at 16 mg/L incubated for 18 hrs by broth dilution method (reference value: […] mg/L).
Data set [22] is described as follows: Dissociation constant, pKa2 of compound in 0.1 M NaOH by potentiometric analysis. The data set is classed as physicochemical.
For data set [23], the system named is Stenotrophomonas maltophilia. Description: Bactericidal activity against Stenotrophomonas maltophilia ATCC 13637 measured after 18 hrs by CLSI broth dilution method. The following applies: ATCC 13637, 18 h. The class given is functional. The gist of the method:
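Strains stored at -80 °C and subcultured twice on tryptic soy agar before testing. Compounds dissolved in DMSO. […] MBC then determined per CLSI recommendations.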

Turning to `C[Si]1(C)OB(O)c2ccc(B(O)O)cc21`, the MIC is 32 µg/mL in data set [1]; 64 µg/mL in data set [3]; over 64 µg/mL in data set [4]; 64 µg/mL in [5]; 64 µg/mL in data set [6]; 8 µg/mL in data set [8]. The MIC in data set [9] was 64 µg/mL; in data set [10], 64 µg/mL; in [11], 32 µg/mL; in data set [14] it was over 64 µg/mL; in data set [16], over 64 µg/mL; in data set [18], 4 µg/mL. Also, the MIC in data set [20] was 16 µg/mL; in data set [21], 64 µg/mL. In addition, the viability at 72 h, 32 ug/ml in data set [2] came to 102%. In addition, the inhibition zone (IZ) came to 13 mm in data set [7], 18 mm in [12], 22 mm in data set [15] and 19 mm in [17]. In [13], the viability at 72 h, 16 ug/ml is 120%. In addition, in [19], the viability at 72 h, 4 ug/ml came out at 129%.
Turning to `C[Si]1(C)OB(O)c2c(F)c3c(c(F)c21)B(O)OC3`, the MIC is 32 µg/mL in data set [1]; 64 µg/mL in data set [3]; over 64 µg/mL in data set [4]; 64 µg/mL in [5]; 64 µg/mL in data set [6]; 32 µg/mL in data set [8]. Moreover, the MIC in data set [9] is 64 µg/mL; in data set [10], over 64 µg/mL; in data set [11] it was 64 µg/mL; in data set [14] it was over 64 µg/mL; in data set [16] it was over 64 µg/mL; in data set [18] it was 16 µg/mL. Also, the MIC in data set [20] amounted to 32 µg/mL; in data set [21] it was 64 µg/mL. In data set [22], this compound registered a pKa of 7.8. In addition, the inhibition zone (IZ) in data set [7] amounted to 13 mm; in data set [12], 11 mm; in data set [15] it was 20 mm; in [17] it was 19 mm. The compound further returned an MBC in data set [23] of 400 µg/mL (≈ 1480 µM).
In turn, `C[Si]1(C)OB(O)c2cc(B(O)O)cc(F)c21` registered a pKa in [22] of 10.2.
In the case of `C[Si]1(C)OB(O)c2ccc(F)c(F)c21`, the MIC was 32 µg/mL in data set [1]; 64 µg/mL in data set [3]; over 64 µg/mL in [4]; over 64 µg/mL in data set [5]; 64 µg/mL in data set [6]; 16 µg/mL in data set [8]. Further, the MIC is 64 µg/mL in data set [9]; 64 µg/mL in data set [10]; 64 µg/mL in data set [11]; over 64 µg/mL in data set [14]; over 64 µg/mL in data set [16]; 8 µg/mL in [18]. The MIC in data set [20] and in data set [21] was 32 µg/mL throughout. In addition, in data set [2], the viability at 72 h, 32 ug/ml amounted to 74%. Besides, the inhibition zone (IZ) came to 13 mm in data set [7], 14 mm in [12], 22 mm in [15] and 19 mm in data set [17]. Also, in data set [13], the viability at 72 h, 16 ug/ml was found to be 99%. In addition, the MBC in data set [23] was 400 µg/mL (≈ 1870 µM). For the same compound, the viability at 72 h, 4 ug/ml in [19] turned out to be 111%.
Take `C[Si]1(C)OB(O)c2c(F)c(F)c(F)c(F)c21`: the MIC in data set [1] is 32 µg/mL; in data set [3], 64 µg/mL; in data set [4], over 64 µg/mL; in data set [5], over 64 µg/mL; in [6] it was 64 µg/mL; in data set [8], 16 µg/mL. Also, the MIC was 64 µg/mL in [9]; 64 µg/mL in data set [10]; 64 µg/mL in data set [11]; over 64 µg/mL in [14]; over 64 µg/mL in data set [16]; 16 µg/mL in data set [18]. The values for the MIC in data set [20] and in data set [21] were 32 µg/mL and 64 µg/mL, respectively. Further, the inhibition zone (IZ) in data set [7] amounted to 13 mm; in [12] it was 11 mm; in data set [15] it was 22 mm; in data set [17] it was 19 mm.
Compound `C[Si]1(C)OB(O)c2ccc(Cl)c(Cl)c21` had an MBC in data set [23] of 400 µg/mL (≈ 1620 µM).
Still for that read-out and setting: the figure for `C[Si]1(C)OB(O)c2ccc(Cl)cc21` is 200 µg/mL (≈ 941 µM).
As to `C[Si]1(C)OB(O)c2cc3c(c(F)c21)COB3O`, the MIC in data set [1] is 32 µg/mL; in data set [3] it was 64 µg/mL; in [4], over 64 µg/mL; in data set [5] it was over 64 µg/mL; in data set [6], 64 µg/mL; in data set [8], 16 µg/mL. Moreover, the MIC in [9] is 64 µg/mL; in [10], over 64 µg/mL; in data set [11], 64 µg/mL; in data set [14], over 64 µg/mL; in data set [16], over 64 µg/mL; in [18], 8 µg/mL. Moreover, the MIC in data set [20] and in data set [21] was 32 µg/mL throughout. Moreover, in data set [2], the viability at 72 h, 32 ug/ml came to 54.3%. The same compound gave a pKa in [22] of 8.6. Also, the inhibition zone (IZ) is 13 mm in data set [7], 16 mm in data set [12], 20 mm in data set [15] and 19 mm in [17]. Further, in data set [13], the viability at 72 h, 16 ug/ml was 100%. Moreover, the viability at 72 h, 4 ug/ml in [19] is 108%.
